Activity calls are given as the source filed them. The rule behind the calls is not given here.
The compounds below were run against T1, C-C chemokine receptor type 3 (Homo sapiens) (UniProt P51677) (assay: Antagonist activity at human EGFP-fused CCR3 expressed in mouse L1.2 cells assessed as inhibition of CCL11-induced chemotaxis at 1 uM measured after 1.5 hrs by PicoGreen dsDNA reagent-based assay). Settings: not given.
T1 sequence (whole entry): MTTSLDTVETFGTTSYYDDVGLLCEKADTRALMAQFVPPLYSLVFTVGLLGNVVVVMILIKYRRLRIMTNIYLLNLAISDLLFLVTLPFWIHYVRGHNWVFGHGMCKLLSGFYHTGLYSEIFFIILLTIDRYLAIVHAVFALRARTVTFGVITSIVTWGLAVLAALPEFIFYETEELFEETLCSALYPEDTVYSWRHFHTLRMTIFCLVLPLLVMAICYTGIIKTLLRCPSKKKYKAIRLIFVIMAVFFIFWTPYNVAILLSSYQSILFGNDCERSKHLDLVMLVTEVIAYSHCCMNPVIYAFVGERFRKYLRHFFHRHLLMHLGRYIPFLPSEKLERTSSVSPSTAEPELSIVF
Format: cell-based
Summary of the method: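 Human CCR3 was stably expressed in mouse pre-B L1.2 cells by a retroviral pMX-IRES-EGFP vector, and EGFP+ cells were sorted. Test sample was at 1 μM (DMSO, 0.5% final) with 10 nM CCL11 in lower wells (phenol red-free RPMI/BSA). Cells at 8 × 10^6/mL crossed a 5 μm filter for 1.5 h at 37 °C. Migrated cells were lysed (0.1% Triton X-100) and quantified with PicoGreen. Three experiments, Dunnett's test vs control.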
In the case of `C=CCc1cc(OC)c2c(c1)OCO2`, the inhibition is reported as “Active”. For `C=CCc1cc(OC)c(O[C@H](C)Cc2ccc3c(c2)OCO3)c(OC)c1`, the inhibition was “Active”. With `C/C=C/c1cc(OC)c2c(c1)[C@@H](C)[C@H](c1ccc(O)c(OC)c1)O2` the inhibition was “Active”. For `C/C=C/c1cc(OC)c2c(c1)[C@@H](C)[C@H](c1cc(OC)c(O)c(OC)c1)O2`, the inhibition was “Active”. With `C=CCc1cc(OC)c(O[C@H](C)[C@@H](O)c2ccc3c(c2)OCO3)c(OC)c1` the inhibition was “Active”. With `COc1cc([C@H]2Oc3c(OC)cc(/C=C/C=O)cc3[C@@H]2C)ccc1O` the inhibition was “Active”. With `C=CCc1cc(OC)c(O[C@H](C)[C@@H](O)c2cc(OC)c(O)c(OC)c2)c(OC)c1` the inhibition was “Active”. `COc1cc([C@H]2O[C@@H](c3ccc(O)c(OC)c3)[C@@H](C)[C@@H]2C)ccc1O` was tested, and the inhibition was “Active”. With `C=CCc1cc(OC)c(O[C@@H](C)[C@H](OC(C)=O)c2ccc(OC)c(OC)c2)c(OC)c1` the inhibition was “Active”. In the case of `COc1cc([C@H]2O[C@@H](c3ccc(O)c(OC)c3)[C@H](C)[C@@H]2C)ccc1O`, the inhibition is reported as “Active”.

Organism: Mus musculus
Experiment: Cytotoxicity against mouse L1.2 cells at 1.5 uM
Format: toxicity, cell-based
Settings: l1.2, 1.5 µM
`C=CCc1cc(OC)c(O[C@H](C)[C@@H](O)c2cc(OC)c(O)c(OC)c2)c(OC)c1` was tested, and the Activity was “Non-Toxic”.

Reference: ChEMBL document CHEMBL3865813, “Neolignans from the Arils of Myristica fragrans as Potent Antagonists of CC Chemokine Receptor 3” (J Nat Prod, 2016)
